Measurements published in ChEMBL document CHEMBL2375313, “Synthesis, in vitro antitumor evaluation and DNA-binding study of novel tetrahydroquinolines and some derived tricyclic and tetracyclic ring systems” (Eur J Med Chem, 2013).

How the values were obtained:
Format in all cases: functional
A549 = experiment: Cytotoxicity against human A549 cells assessed as growth inhibition at 10 uM after 48 hrs by sulphorhodamine B assay; details: A549, 48 h, read-out: GI
Outline: (§1)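 NCI-60 one-dose screen per the NCI Drug Evaluation Branch protocol. Cells given a single 10 µM concentration with 48 h continuous exposure. Growth estimated by sulphorhodamine B protein assay. Result expressed as percentage growth inhibition relative to untreated growth.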

U-251 = experiment: Cytotoxicity against human U251 cells assessed as growth inhibition at 10 uM after 48 hrs by sulphorhodamine B assay; details: U-251, 48 h, read-out: GI; outline: as §1
SK-MEL-2 = experiment: Cytotoxicity against human SK-MEL-2 cells assessed as growth inhibition at 10 uM after 48 hrs by sulphorhodamine B assay; details: SK-MEL-2, 48 h, read-out: GI; outline: as §1
RXF 393 = experiment: Cytotoxicity against human RXF393 cells assessed as growth inhibition at 10 uM after 48 hrs by sulphorhodamine B assay; details: RXF 393, 48 h, read-out: GI; outline: as §1
K562 = experiment: Cytotoxicity against human K562 cells assessed as growth inhibition at 10 uM after 48 hrs by sulphorhodamine B assay; details: K562, 48 h, read-out: GI; outline: as §1
MCF7 = experiment: Cytotoxicity against human MCF7 cells assessed as growth inhibition at 10 uM after 48 hrs by sulphorhodamine B assay; details: MCF7, 48 h, read-out: GI; outline: as §1
SNB-75 = experiment: Cytotoxicity against human SNB75 cells assessed as growth inhibition at 10 uM after 48 hrs by sulphorhodamine B assay; details: SNB-75, 48 h, read-out: GI; outline: as §1
A498 = experiment: Cytotoxicity against human A498 cells assessed as growth inhibition at 10 uM after 48 hrs by sulphorhodamine B assay; details: A498, 48 h, read-out: GI; outline: as §1
OVCAR-5 = experiment: Cytotoxicity against human OVCAR5 cells assessed as growth inhibition at 10 uM after 48 hrs by sulphorhodamine B assay; details: OVCAR-5, 48 h, read-out: GI; outline: as §1
HT-29 = experiment: Cytotoxicity against human HT-29 cells assessed as growth inhibition at 10 uM after 48 hrs by sulphorhodamine B assay; details: HT-29, 48 h, read-out: GI; outline: as §1
PC-3 = experiment: Cytotoxicity against human PC3 cells assessed as growth inhibition at 10 uM after 48 hrs by sulphorhodamine B assay; details: PC-3, 48 h, read-out: GI; outline: as §1
NCI/ADR-RES = experiment: Cytotoxicity against human NCI/ADR-RES cells assessed as growth inhibition at 10 uM after 48 hrs by sulphorhodamine B assay; details: read-out: GI; outline: as §1
NCI-H522 = experiment: Cytotoxicity against human NCI-H522 cells assessed as growth inhibition at 10 uM after 48 hrs by sulphorhodamine B assay; details: NCI-H522, 48 h, read-out: GI; outline: as §1
LOX IMVI = experiment: Cytotoxicity against human LOXIMVI cells assessed as growth inhibition at 10 uM after 48 hrs by sulphorhodamine B assay; details: read-out: GI; outline: as §1
SNB-19 = experiment: Cytotoxicity against human SNB19 cells assessed as growth inhibition at 10 uM after 48 hrs by sulphorhodamine B assay; details: SNB-19, 48 h, read-out: GI; outline: as §1
SK-MEL-5 = experiment: Cytotoxicity against human SK-MEL-5 cells assessed as growth inhibition at 10 uM after 48 hrs by sulphorhodamine B assay; details: SK-MEL-5, 48 h, read-out: GI; outline: as §1
MOLT-4 = experiment: Cytotoxicity against human MOLT4 cells assessed as growth inhibition at 10 uM after 48 hrs by sulphorhodamine B assay; details: MOLT-4, 48 h, read-out: GI; outline: as §1
HCT-116 = experiment: Cytotoxicity against human HCT116 cells assessed as growth inhibition at 10 uM after 48 hrs by sulphorhodamine B assay; details: HCT-116, 48 h, read-out: GI; outline: as §1
SK-OV-3 = experiment: Cytotoxicity against human SKOV3 cells assessed as growth inhibition at 10 uM after 48 hrs by sulphorhodamine B assay; details: SK-OV-3, 48 h, read-out: GI; outline: as §1
[1] = Cytotoxicity against human EKVX cells assessed as growth inhibition at 10 uM after 48 hrs by sulphorhodamine B assay; details: read-out: GI; outline: as §1
OVCAR-4 = experiment: Cytotoxicity against human OVCAR4 cells assessed as growth inhibition at 10 uM after 48 hrs by sulphorhodamine B assay; details: OVCAR-4, 48 h, read-out: GI; outline: as §1
MDA-MB-468 = experiment: Cytotoxicity against human MDA-MB-468 cells assessed as growth inhibition at 10 uM after 48 hrs by sulphorhodamine B assay; details: MDA-MB-468, 48 h, read-out: GI; outline: as §1
RPMI-8226 = experiment: Cytotoxicity against human RPMI8226 cells assessed as growth inhibition at 10 uM after 48 hrs by sulphorhodamine B assay; details: RPMI-8226, 48 h, read-out: GI; outline: as §1
ACHN = experiment: Cytotoxicity against human ACHN cells assessed as growth inhibition at 10 uM after 48 hrs by sulphorhodamine B assay; details: read-out: GI; outline: as §1
SF-268 = experiment: Cytotoxicity against human SF268 cells assessed as growth inhibition at 10 uM after 48 hrs by sulphorhodamine B assay; details: SF-268, 48 h, read-out: GI; outline: as §1
IGROV-1 = experiment: Cytotoxicity against human IGROV1 cells assessed as growth inhibition at 10 uM after 48 hrs by sulphorhodamine B assay; details: IGROV-1, 48 h, read-out: GI; outline: as §1
CCRF-CEM = experiment: Cytotoxicity against human CCRF-CEM cells assessed as growth inhibition at 10 uM after 48 hrs by sulphorhodamine B assay; details: read-out: GI; outline: as §1
SF-295 = experiment: Cytotoxicity against human SF295 cells assessed as growth inhibition at 10 uM after 48 hrs by sulphorhodamine B assay; details: SF-295, 48 h, read-out: GI; outline: as §1
MDA-MB-435 = experiment: Cytotoxicity against human MDA-MB-435 cells assessed as growth inhibition at 10 uM after 48 hrs by sulphorhodamine B assay; details: MDA-MB-435, 48 h, read-out: GI; outline: as §1
UO-31 = experiment: Cytotoxicity against human UO31 cells assessed as growth inhibition at 10 uM after 48 hrs by sulphorhodamine B assay; details: UO-31, 48 h, read-out: GI; outline: as §1
HL-60(TB) = experiment: Cytotoxicity against human HL-60(TB) cells assessed as growth inhibition at 10 uM after 48 hrs by sulphorhodamine B assay; details: HL-60, 48 h, read-out: GI
Outline: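 NCI-60 one-dose primary screen run to the Drug Evaluation Branch protocol. Cells are exposed to a single 10 µM concentration for 48 h continuously, and growth is read by SRB protein assay. Data are reported as percent growth of treated cells, expressed as % growth inhibition.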

T47D = experiment: Cytotoxicity against human T47D cells assessed as growth inhibition at 10 uM after 48 hrs by sulphorhodamine B assay; details: read-out: GI; outline: as §1
HOP-92 = experiment: Cytotoxicity against human HOP92 cells assessed as growth inhibition at 10 uM after 48 hrs by sulphorhodamine B assay; details: HOP-92, 48 h, read-out: GI; outline: as §1
UACC-62 = experiment: Cytotoxicity against human UACC62 cells assessed as growth inhibition at 10 uM after 48 hrs by sulphorhodamine B assay; details: UACC-62, 48 h, read-out: GI; outline: as §1
CAKI-1 = experiment: Cytotoxicity against human Caki1 cells assessed as growth inhibition at 10 uM after 48 hrs by sulphorhodamine B assay; details: CAKI-1, 48 h, read-out: GI; outline: as §1
NCI-H23 = experiment: Cytotoxicity against human NCI-H23 cells assessed as growth inhibition at 10 uM after 48 hrs by sulphorhodamine B assay; details: NCI-H23, 48 h, read-out: GI; outline: as §1
HCT-15 = experiment: Cytotoxicity against human HCT15 cells assessed as growth inhibition at 10 uM after 48 hrs by sulphorhodamine B assay; details: HCT-15, 48 h, read-out: GI; outline: as §1
DU-145 = experiment: Cytotoxicity against human DU145 cells assessed as growth inhibition at 10 uM after 48 hrs by sulphorhodamine B assay; details: DU-145, 48 h, read-out: GI; outline: as §1
SR = experiment: Cytotoxicity against human SR cells assessed as growth inhibition at 10 uM after 48 hrs by sulphorhodamine B assay; details: read-out: GI; outline: as §1
M14 = experiment: Cytotoxicity against human M14 cells assessed as growth inhibition at 10 uM after 48 hrs by sulphorhodamine B assay; details: M14, 48 h, read-out: GI; outline: as §1
Hs-578T = experiment: Cytotoxicity against human Hs578T cells assessed as growth inhibition at 10 uM after 48 hrs by sulphorhodamine B assay; details: read-out: GI; outline: as §1

SMILES: CC1CCCc2c1nc(NC(=S)NC(=O)c1ccccc1)c(C#N)c2-c1ccc(Cl)cc1 (stereo unspecified)
- inhibition of growth at 10 µM (A549): 16%
- inhibition of growth at 10 µM (U-251): 20%
- inhibition of growth at 10 µM (SK-MEL-2): 10.3%
- inhibition of growth at 10 µM (RXF 393): < 10%
- inhibition of growth at 10 µM (K562): 36.3%
- inhibition of growth at 10 µM (MCF7): 12.1%
- inhibition of growth at 10 µM (SNB-75): 15.7%
- inhibition of growth at 10 µM (A498): 39%
- inhibition of growth at 10 µM (OVCAR-5): < 10%
- inhibition of growth at 10 µM (HT-29): < 10%
- inhibition of growth at 10 µM (PC-3): 20.3%
- inhibition of growth at 10 µM (NCI/ADR-RES): < 10%
- inhibition of growth at 10 µM (NCI-H522): 27.5%
- inhibition of growth at 10 µM (LOX IMVI): 11.1%
- inhibition of growth at 10 µM (SNB-19): 14.1%
- inhibition of growth at 10 µM (SK-MEL-5): 17.7%
- inhibition of growth at 10 µM (MOLT-4): 31%
- inhibition of growth at 10 µM (HCT-116): 20%
- inhibition of growth at 10 µM (SK-OV-3): 20%
- inhibition of growth at 10 µM [1]: 16.7%
- inhibition of growth at 10 µM (OVCAR-4): 21.4%
- inhibition of growth at 10 µM (MDA-MB-468): 14.5%
- inhibition of growth at 10 µM (RPMI-8226): 55%
- inhibition of growth at 10 µM (ACHN): 14%
- inhibition of growth at 10 µM (SF-268): < 10%
- inhibition of growth at 10 µM (IGROV-1): 32%
- inhibition of growth at 10 µM (CCRF-CEM): 27.6%
- inhibition of growth at 10 µM (SF-295): 17.2%
- inhibition of growth at 10 µM (MDA-MB-435): < 10%
- inhibition of growth at 10 µM (UO-31): 33.2%
- inhibition of growth at 10 µM (HL-60(TB)): 30%
- inhibition of growth at 10 µM (T47D): 38.8%
- inhibition of growth at 10 µM (HOP-92): 38.2%
- inhibition of growth at 10 µM (UACC-62): 25.3%
- inhibition of growth at 10 µM (CAKI-1): 22.5%
- inhibition of growth at 10 µM (NCI-H23): 10%
- inhibition of growth at 10 µM (HCT-15): 11.6%
- inhibition of growth at 10 µM (DU-145): < 10%
- inhibition of growth at 10 µM (SR): < 10%
- inhibition of growth at 10 µM (M14): < 10%
- inhibition of growth at 10 µM (Hs-578T): 13.8%
